Reference: ChEMBL document CHEMBL1152279 (J Med Chem, 2008)
Blank lines part the entries; values can stand above or below the compound they belong to.

Assays:
Histamine H2 receptor = Histamine H2 receptor (Cavia porcellus, UniProt P47747); assay: Antagonist activity at histamine H2 receptor in guinea pig spontaneously beating right atrium assessed as inhibition of histamine-induced positive chronotropic activity; format: functional, tissue-based, Cardiac atrium
[1] = Dissociation constant, pKa of the compound; format: physicochemical
[2] = biological target: Histamine H1 receptor (Homo sapiens) (UniProt P35367); assay: Antagonist activity at histamine H1 receptor in human U373 MG cells assessed as inhibition of histamine-induced intracellular calcium level preincubated for 15 mins prior to histamine challenge; format: functional, cell-based; details: U-373MG ATCC
Chain of Histamine H1 receptor (Homo sapiens) (P35367 whole entry): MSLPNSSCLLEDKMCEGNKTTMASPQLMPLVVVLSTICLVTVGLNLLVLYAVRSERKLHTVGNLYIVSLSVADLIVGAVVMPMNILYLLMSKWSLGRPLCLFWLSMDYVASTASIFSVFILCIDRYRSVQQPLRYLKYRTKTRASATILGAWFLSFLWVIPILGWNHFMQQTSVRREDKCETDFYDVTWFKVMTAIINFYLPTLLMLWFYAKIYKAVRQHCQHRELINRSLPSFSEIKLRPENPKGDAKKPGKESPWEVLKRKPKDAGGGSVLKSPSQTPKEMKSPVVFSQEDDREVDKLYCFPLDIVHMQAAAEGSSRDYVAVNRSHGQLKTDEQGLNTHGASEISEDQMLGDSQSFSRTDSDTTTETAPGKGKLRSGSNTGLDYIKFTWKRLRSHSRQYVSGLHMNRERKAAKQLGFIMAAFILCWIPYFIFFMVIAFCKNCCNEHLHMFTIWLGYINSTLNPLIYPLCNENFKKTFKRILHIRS
How it was run: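 U373-MG human cells expressing H1R, calcium assay. […] KB was derived from IC50 by the Cheng-Prusoff equation. Values are the mean of two experiments.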

[3] = biological target: Histamine H2 receptor (Cavia porcellus) (UniProt P47747); assay: Antagonist activity at histamine H2 receptor in guinea pig spontaneously beating right atrium assessed as histamine Emax at 58 uM; format: functional, tissue-based; details: Cardiac atrium
Chain of Histamine H2 receptor (Cavia porcellus) (P47747 whole entry): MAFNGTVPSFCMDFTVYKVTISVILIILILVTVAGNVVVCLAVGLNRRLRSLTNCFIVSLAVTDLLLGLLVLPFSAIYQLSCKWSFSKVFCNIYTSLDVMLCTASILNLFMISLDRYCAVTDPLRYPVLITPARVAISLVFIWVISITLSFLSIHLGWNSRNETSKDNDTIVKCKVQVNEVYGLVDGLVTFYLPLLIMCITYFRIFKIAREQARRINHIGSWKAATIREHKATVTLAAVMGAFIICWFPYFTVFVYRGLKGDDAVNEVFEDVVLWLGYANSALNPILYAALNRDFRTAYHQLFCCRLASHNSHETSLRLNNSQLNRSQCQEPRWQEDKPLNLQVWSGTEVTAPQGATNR

[4] = biological target: Histamine H2 receptor (Cavia porcellus) (UniProt P47747); assay: Antagonist activity at histamine H2 receptor in guinea pig spontaneously beating right atrium assessed as positive chronotropic activity at 58 uM relative to histamine; format: functional, tissue-based; details: Cardiac atrium

Chain of Histamine H2 receptor (P47747 whole entry): as above

pA2 (Histamine H2 receptor): 5.19
SMILES: CC(CCN=C(N)NC(=O)CCc1cnc[nH]1)c1ccccc1 (stereo not given)

pKa [1]: 12.5
SMILES: N=C(N)N [GUANIDINE]

Kb [2]: 9.3 µM
Emax [3]: 45%
Emax [4]: 7%
SMILES: CC(CCNC(=N)NC(=O)CCc1c[nH]cn1)c1ccccc1 (stereo not given)
